The source of these data is ChEMBL document CHEMBL4014306, “Pyrazolopyrimidines as Potent Stimulators for Transient Receptor Potential Canonical 3/6/7 Channels” (J Med Chem, 2017).

Common to all, as to assay type: cell-based
Test [1] addresses T1, Short transient receptor potential channel 6 (Mus musculus, UniProt Q61143).
T1 sequence (Q61143 whole entry): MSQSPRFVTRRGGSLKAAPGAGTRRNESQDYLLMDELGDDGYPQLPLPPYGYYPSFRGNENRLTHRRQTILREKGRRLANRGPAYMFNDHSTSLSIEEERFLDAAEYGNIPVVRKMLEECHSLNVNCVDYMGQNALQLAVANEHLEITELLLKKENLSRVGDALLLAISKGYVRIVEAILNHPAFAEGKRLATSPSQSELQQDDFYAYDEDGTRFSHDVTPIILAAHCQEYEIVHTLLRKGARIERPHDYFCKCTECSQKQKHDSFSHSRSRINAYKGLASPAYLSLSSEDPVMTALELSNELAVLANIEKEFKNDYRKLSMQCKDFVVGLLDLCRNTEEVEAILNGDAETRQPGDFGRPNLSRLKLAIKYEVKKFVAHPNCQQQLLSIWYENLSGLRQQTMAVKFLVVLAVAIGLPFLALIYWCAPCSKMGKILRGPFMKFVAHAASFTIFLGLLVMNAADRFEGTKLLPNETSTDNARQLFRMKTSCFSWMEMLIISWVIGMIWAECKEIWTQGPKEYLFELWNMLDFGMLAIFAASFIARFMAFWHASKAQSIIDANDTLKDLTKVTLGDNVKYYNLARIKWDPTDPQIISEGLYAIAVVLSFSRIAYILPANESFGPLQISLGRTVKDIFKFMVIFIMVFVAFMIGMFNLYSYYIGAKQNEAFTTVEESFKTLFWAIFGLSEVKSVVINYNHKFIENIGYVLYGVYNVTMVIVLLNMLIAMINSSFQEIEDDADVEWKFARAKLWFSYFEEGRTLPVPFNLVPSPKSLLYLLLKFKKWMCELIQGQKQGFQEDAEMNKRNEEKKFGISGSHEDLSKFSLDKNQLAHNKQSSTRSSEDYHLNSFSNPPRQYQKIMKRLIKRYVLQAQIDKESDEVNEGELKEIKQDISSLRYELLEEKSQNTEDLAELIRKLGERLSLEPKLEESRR
The test is described as follows: Agonist activity at mouse TRPC6 expressed in HEK293 cells co-expressing Gq11-PLCbeta fused M5 receptor assessed as peak current changes at +80 mV by whole cell patch-clamp method. Summed up:
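Whole-cell patch clamp of TRPC6/M5 HEK293 cells. Pipette solution: 110 CsCl, 10 BAPTA, 4.77 CaCl2 (400 nM free Ca2+), pH 7.2. Bath at 0.1 mM Ca2+, pH 7.4. Ramps from +100 to −100 mV (100 ms) every 1 s from a 0 mV holding potential. Concentrations of 0.1–100 μM applied consecutively by perfusion. EC50 from currents at +80 mV.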

Test [2] addresses T2, Transient receptor potential cation channel subfamily M member 5 (Homo sapiens) (UniProt Q9NZQ8).
T2 sequence (whole entry): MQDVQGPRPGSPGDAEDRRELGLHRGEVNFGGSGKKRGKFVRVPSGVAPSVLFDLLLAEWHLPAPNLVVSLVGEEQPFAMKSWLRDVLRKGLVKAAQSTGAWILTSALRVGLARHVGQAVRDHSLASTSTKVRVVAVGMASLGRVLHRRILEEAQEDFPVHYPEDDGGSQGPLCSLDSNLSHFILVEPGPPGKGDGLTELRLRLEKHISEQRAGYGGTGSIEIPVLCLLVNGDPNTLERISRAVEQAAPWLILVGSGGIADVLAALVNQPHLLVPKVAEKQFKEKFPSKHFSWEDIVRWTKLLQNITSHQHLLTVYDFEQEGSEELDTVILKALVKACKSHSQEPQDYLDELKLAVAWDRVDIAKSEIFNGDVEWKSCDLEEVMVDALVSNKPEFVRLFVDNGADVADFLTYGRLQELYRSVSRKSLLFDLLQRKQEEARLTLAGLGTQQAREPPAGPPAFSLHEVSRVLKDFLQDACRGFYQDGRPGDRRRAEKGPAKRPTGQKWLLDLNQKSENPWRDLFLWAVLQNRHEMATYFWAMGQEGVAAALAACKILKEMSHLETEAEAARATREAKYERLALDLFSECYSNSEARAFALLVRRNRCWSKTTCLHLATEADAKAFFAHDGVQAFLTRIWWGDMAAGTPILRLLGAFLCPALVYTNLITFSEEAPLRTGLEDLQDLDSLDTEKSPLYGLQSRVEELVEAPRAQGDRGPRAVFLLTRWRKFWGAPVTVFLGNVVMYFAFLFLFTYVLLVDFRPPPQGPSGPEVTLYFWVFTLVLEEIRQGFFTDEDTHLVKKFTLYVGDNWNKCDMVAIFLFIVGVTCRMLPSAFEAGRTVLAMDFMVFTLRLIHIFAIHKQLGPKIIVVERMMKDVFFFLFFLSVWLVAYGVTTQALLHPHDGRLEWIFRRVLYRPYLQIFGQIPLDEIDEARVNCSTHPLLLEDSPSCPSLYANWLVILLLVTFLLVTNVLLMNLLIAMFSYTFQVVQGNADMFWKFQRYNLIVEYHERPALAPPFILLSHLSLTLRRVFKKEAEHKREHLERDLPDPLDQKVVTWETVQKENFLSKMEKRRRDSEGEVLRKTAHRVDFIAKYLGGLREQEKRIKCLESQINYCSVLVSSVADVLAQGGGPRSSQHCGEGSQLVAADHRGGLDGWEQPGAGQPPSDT
The test is described as follows: Agonist activity at human TRPM5 expressed in HEK293 cells assessed as induction of membrane depolarization at 33 uM measured for 2.5 mins by FLIPR membrane potential dye-based fluorescence assay.

Test [3] concerns the target Transient receptor potential cation channel subfamily V member 1 (Homo sapiens) (UniProt Q8NER1). Description: Agonist activity at human TRPV1 expressed in HEK293 cells assessed as increase in intracellular calcium level at 33 uM measured for 2.5 mins by Fluo-8-AM dye based fluorescence assay.

The source made the active and inactive calls. No cut-off for these calls is given here.

Chain of Transient receptor potential cation channel subfamily V member 1 (Homo sapiens) (Q8NER1 whole entry): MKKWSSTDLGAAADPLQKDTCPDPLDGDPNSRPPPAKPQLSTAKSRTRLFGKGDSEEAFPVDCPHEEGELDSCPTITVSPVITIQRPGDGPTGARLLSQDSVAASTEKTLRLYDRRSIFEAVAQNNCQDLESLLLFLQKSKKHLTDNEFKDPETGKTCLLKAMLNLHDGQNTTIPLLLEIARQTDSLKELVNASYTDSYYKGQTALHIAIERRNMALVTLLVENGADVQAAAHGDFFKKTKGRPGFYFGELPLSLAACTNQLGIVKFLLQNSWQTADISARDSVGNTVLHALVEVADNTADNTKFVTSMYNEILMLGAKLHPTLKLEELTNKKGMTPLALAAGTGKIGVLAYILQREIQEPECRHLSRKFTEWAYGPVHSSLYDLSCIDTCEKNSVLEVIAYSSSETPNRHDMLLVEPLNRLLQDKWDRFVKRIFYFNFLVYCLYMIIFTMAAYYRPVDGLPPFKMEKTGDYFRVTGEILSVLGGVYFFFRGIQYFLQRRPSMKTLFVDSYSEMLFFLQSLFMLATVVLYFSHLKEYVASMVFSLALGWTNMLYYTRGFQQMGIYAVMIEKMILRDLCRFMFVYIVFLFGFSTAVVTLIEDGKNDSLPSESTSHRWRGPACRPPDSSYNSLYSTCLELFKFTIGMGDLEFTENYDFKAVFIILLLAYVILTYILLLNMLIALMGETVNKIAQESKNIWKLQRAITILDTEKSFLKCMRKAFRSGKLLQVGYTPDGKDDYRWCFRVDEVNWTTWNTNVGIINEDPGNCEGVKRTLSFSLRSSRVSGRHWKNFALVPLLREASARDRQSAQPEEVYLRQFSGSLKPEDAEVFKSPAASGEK

In the case of `Cc1nn2c(O)cc(C3CCN(C(=O)OCc4ccccc4)CC3)nc2c1-c1ccc(Cl)cc1`, in test [1], the EC50 came to 2050 nM. In addition, the outcome in test [2] and in test [3] was inactive.
Consider `Cc1nn2c(O)cc(C3CCN(C(=O)OCc4ccccc4)CC3)nc2c1-c1ccc(F)cc1`, for which, in test [1], the EC50 was found to be 3240 nM. Also, the outcome in test [2] and in test [3] was inactive.
Turning to `CCOC(=O)N1CCC(c2cc(O)n3nc(C)c(-c4ccc(F)cc4)c3n2)CC1`, the EC50 in test [1] is 2500 to 6280 nM. Besides, the outcome in test [2] and in test [3] was inactive.
In the case of `CCOC(=O)N1CCC(c2cc(O)n3nc(C)c(-c4ccc(C(F)(F)F)cc4)c3n2)CC1`, in test [1], the EC50 is 890 nM. Further, the outcome in test [2] and in test [3] was inactive.
